In ChEMBL document CHEMBL4689842, “EUbOPEN Chemogenomics Library wave 1” (2021):

Test system: HEK-293T
Test: Multiplex assay against HEK293T;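 as to Population Tubulin-Different-Phenotype (%): share of the cells with healthy nuclei that show this phenotype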
Type: toxicity, cell-based
Conditions: human
In short: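 Per cents of healthy-nucleus cells form the tubulin, mitochondrial-mass and membrane-permeability phenotype values. Live cells were stained at seeding with Hoechst33342, BioTracker Green Microtubule Cytoskeleton Dye, MitoTracker Red and Annexin V Alexa Fluor 680. After compound addition they were imaged on a CQ1 microscope at 37°C and 5% CO2, and CellPathfinder machine-learning gating split them into Hoechst high-intensity objects or normal cells, normal cells into healthy, pyknosed or fragmented nuclei, and pyknosed cells into mitotic or apoptotic.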

[1] = 12 h, 1 µM, compound concentration 1 uM, replicate 1
[2] = 12 h, 1 µM, compound concentration 1 uM, replicate 2
[3] = 12 h, 10 µM, compound concentration 10 uM, replicate 1
[4] = 12 h, 10 µM, compound concentration 10 uM, replicate 2
[5] = 24 h, 1 µM, compound concentration 1 uM, replicate 1
[6] = 24 h, 1 µM, compound concentration 1 uM, replicate 2
[7] = 24 h, 10 µM, compound concentration 10 uM, replicate 1
[8] = 24 h, 10 µM, compound concentration 10 uM, replicate 2
[9] = 48 h, 1 µM, compound concentration 1 uM, replicate 1
[10] = 48 h, 1 µM, compound concentration 1 uM, replicate 2
[11] = 48 h, 10 µM, compound concentration 10 uM, replicate 1
[12] = 48 h, 10 µM, compound concentration 10 uM, replicate 2

COc1cc2c(NC3CCN(C(C)C)CC3)nc(N3CCC(F)(F)CC3)nc2cc1OCCCN1CCCC1
Population Apoptotic (%) [1]: 67% | Population Fragmented Nuclei (%) [1]: 16% | Population Healthy Nuclei (%) [1]: 32% | Population Hoechst High Intensity Objects (%) [1]: 19% | Population Membrane Permeable-Phenotype (%) [1]: 0% | Population Mitochondria Different-Phenotype (%) [1]: 96% | Population Mitotic Cells (%) [1]: 32% | Population Normal (%) [1]: 80% | Population Pyknosed Nuclei (%) [1]: 50% | Population Tubulin-Different-Phenotype (%) [1]: 76% | Total Cell Count [1]: 324 | Population Apoptotic (%) [2]: 37% | Population Fragmented Nuclei (%) [2]: 8% | Population Healthy Nuclei (%) [2]: 40% | Population Hoechst High Intensity Objects (%) [2]: 6% | Population Membrane Permeable-Phenotype (%) [2]: 4% | Population Mitochondria Different-Phenotype (%) [2]: 56% | Population Mitotic Cells (%) [2]: 62% | Population Normal (%) [2]: 93% | Population Pyknosed Nuclei (%) [2]: 51% | Population Tubulin-Different-Phenotype (%) [2]: 48% | Total Cell Count [2]: 235 | Population Apoptotic (%) [3]: 90% | Population Fragmented Nuclei (%) [3]: 8% | Population Healthy Nuclei (%) [3]: 26% | Population Hoechst High Intensity Objects (%) [3]: 18% | Population Membrane Permeable-Phenotype (%) [3]: 0% | Population Mitochondria Different-Phenotype (%) [3]: 100% | Population Mitotic Cells (%) [3]: 9% | Population Normal (%) [3]: 81% | Population Pyknosed Nuclei (%) [3]: 64% | Population Tubulin-Different-Phenotype (%) [3]: 98% | Total Cell Count [3]: 298 | Population Apoptotic (%) [4]: 92% | Population Fragmented Nuclei (%) [4]: 7% | Population Healthy Nuclei (%) [4]: 24% | Population Hoechst High Intensity Objects (%) [4]: 6% | Population Mitochondria Different-Phenotype (%) [4]: 98% | Population Mitotic Cells (%) [4]: 7% | Population Normal (%) [4]: 93% | Population Pyknosed Nuclei (%) [4]: 68% | Population Tubulin-Different-Phenotype (%) [4]: 96% | Total Cell Count [4]: 245 | Population Apoptotic (%) [5]: 61% | Population Fragmented Nuclei (%) [5]: 16% | Population Healthy Nuclei (%) [5]: 42% | Population Hoechst High Intensity Objects (%) [5]: 24% | Population Membrane Permeable-Phenotype (%) [5]: 1% | Population Mitochondria Different-Phenotype (%) [5]: 77% | Population Mitotic Cells (%) [5]: 38% | Population Normal (%) [5]: 75% | Population Pyknosed Nuclei (%) [5]: 41% | Population Tubulin-Different-Phenotype (%) [5]: 51% | Total Cell Count [5]: 348 | Population Apoptotic (%) [6]: 39% | Population Fragmented Nuclei (%) [6]: 6% | Population Healthy Nuclei (%) [6]: 60% | Population Hoechst High Intensity Objects (%) [6]: 12% | Population Membrane Permeable-Phenotype (%) [6]: 4% | Population Mitochondria Different-Phenotype (%) [6]: 45% | Population Mitotic Cells (%) [6]: 60% | Population Normal (%) [6]: 87% | Population Pyknosed Nuclei (%) [6]: 33% | Population Tubulin-Different-Phenotype (%) [6]: 45% | Total Cell Count [6]: 272 | Population Apoptotic (%) [7]: 85% | Population Fragmented Nuclei (%) [7]: 11% | Population Healthy Nuclei (%) [7]: 23% | Population Hoechst High Intensity Objects (%) [7]: 24% | Population Membrane Permeable-Phenotype (%) [7]: 0% | Population Mitochondria Different-Phenotype (%) [7]: 100% | Population Mitotic Cells (%) [7]: 14% | Population Normal (%) [7]: 75% | Population Pyknosed Nuclei (%) [7]: 65% | Population Tubulin-Different-Phenotype (%) [7]: 91% | Total Cell Count [7]: 324 | Population Apoptotic (%) [8]: 95% | Population Fragmented Nuclei (%) [8]: 7% | Population Healthy Nuclei (%) [8]: 25% | Population Hoechst High Intensity Objects (%) [8]: 14% | Population Membrane Permeable-Phenotype (%) [8]: 1% | Population Mitochondria Different-Phenotype (%) [8]: 92% | Population Mitotic Cells (%) [8]: 4% | Population Normal (%) [8]: 85% | Population Pyknosed Nuclei (%) [8]: 67% | Population Tubulin-Different-Phenotype (%) [8]: 86% | Total Cell Count [8]: 244 | Population Apoptotic (%) [9]: 55% | Population Fragmented Nuclei (%) [9]: 19% | Population Healthy Nuclei (%) [9]: 41% | Population Hoechst High Intensity Objects (%) [9]: 25% | Population Membrane Permeable-Phenotype (%) [9]: 4% | Population Mitochondria Different-Phenotype (%) [9]: 38% | Population Mitotic Cells (%) [9]: 44% | Population Normal (%) [9]: 75% | Population Pyknosed Nuclei (%) [9]: 38% | Population Tubulin-Different-Phenotype (%) [9]: 38% | Total Cell Count [9]: 368 | Population Apoptotic (%) [10]: 17% | Population Fragmented Nuclei (%) [10]: 8% | Population Healthy Nuclei (%) [10]: 78% | Population Hoechst High Intensity Objects (%) [10]: 12% | Population Membrane Permeable-Phenotype (%) [10]: 7% | Population Mitochondria Different-Phenotype (%) [10]: 9% | Population Mitotic Cells (%) [10]: 82% | Population Normal (%) [10]: 87% | Population Pyknosed Nuclei (%) [10]: 12% | Population Tubulin-Different-Phenotype (%) [10]: 33% | Total Cell Count [10]: 508 | Population Apoptotic (%) [11]: 89% | Population Fragmented Nuclei (%) [11]: 18% | Population Healthy Nuclei (%) [11]: 10% | Population Hoechst High Intensity Objects (%) [11]: 26% | Population Membrane Permeable-Phenotype (%) [11]: 3% | Population Mitochondria Different-Phenotype (%) [11]: 96% | Population Mitotic Cells (%) [11]: 10% | Population Normal (%) [11]: 73% | Population Pyknosed Nuclei (%) [11]: 70% | Population Tubulin-Different-Phenotype (%) [11]: 82% | Total Cell Count [11]: 347 | Population Apoptotic (%) [12]: 94% | Population Fragmented Nuclei (%) [12]: 8% | Population Healthy Nuclei (%) [12]: 38% | Population Hoechst High Intensity Objects (%) [12]: 21% | Population Membrane Permeable-Phenotype (%) [12]: 5% | Population Mitochondria Different-Phenotype (%) [12]: 97% | Population Mitotic Cells (%) [12]: 5% | Population Normal (%) [12]: 78% | Population Pyknosed Nuclei (%) [12]: 53% | Population Tubulin-Different-Phenotype (%) [12]: 84% | Total Cell Count [12]: 232
